As a reminder, the IC50 is the concentration that inhibits the measured activity by half.

Data set [1] addresses T1, Amine oxidase [flavin-containing] B (Homo sapiens, UniProt P27338).
T1 sequence (P27338 whole entry): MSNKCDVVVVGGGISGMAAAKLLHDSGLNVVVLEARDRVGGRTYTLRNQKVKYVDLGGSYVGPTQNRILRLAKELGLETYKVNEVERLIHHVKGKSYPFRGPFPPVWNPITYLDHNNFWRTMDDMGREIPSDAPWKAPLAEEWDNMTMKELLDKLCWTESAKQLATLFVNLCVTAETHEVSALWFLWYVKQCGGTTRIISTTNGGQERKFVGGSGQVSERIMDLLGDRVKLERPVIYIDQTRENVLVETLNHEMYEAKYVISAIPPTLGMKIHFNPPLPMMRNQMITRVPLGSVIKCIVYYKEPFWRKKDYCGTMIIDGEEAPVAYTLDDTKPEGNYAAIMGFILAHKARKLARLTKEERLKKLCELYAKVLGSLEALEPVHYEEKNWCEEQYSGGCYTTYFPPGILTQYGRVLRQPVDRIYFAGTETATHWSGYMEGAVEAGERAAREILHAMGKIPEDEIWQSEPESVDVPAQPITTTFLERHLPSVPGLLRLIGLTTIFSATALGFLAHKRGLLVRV
Kind of data set: Inhibition of human recombinant MAOB at 100 uM using kynuramine as substrate by fluorescence assay. Put shortly:
(§1)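 Enzyme: insect-cell microsomal recombinant human MAO-A or -B (0.0075 mg/mL) in 100 mM potassium phosphate, pH 7.4, isotonic with KCl. Kynuramine 45 µM (MAO-A) or 30 µM (MAO-B), inhibitor 0–100 µM, 37 °C, 20 min. Reaction stopped with 2 N NaOH. 4-Hydroxyquinoline fluorescence read at ex 310/em 400 nm against a calibration curve. IC50 taken from one-site fits of six concentrations, in triplicate. Selectivity = IC50(MAO-A)/IC50(MAO-B).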

The target of data set [2] is T2, Amine oxidase [flavin-containing] A (Homo sapiens, UniProt P21397).
T2 sequence (P21397 whole entry): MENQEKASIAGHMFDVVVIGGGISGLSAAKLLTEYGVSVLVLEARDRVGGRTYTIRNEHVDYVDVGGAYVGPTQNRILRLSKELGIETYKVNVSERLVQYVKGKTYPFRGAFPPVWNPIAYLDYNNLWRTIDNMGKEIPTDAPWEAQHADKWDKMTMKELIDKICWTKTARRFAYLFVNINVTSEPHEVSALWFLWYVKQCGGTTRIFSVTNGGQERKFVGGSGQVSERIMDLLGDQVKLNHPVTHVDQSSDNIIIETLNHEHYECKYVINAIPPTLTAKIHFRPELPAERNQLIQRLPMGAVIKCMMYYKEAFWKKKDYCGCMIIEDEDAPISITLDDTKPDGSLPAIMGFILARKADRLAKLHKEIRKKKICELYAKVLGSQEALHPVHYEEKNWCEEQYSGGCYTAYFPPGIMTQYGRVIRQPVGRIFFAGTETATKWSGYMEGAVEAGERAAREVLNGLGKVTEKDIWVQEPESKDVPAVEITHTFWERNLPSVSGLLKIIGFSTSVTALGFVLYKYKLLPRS
As to the kind of experiment: Inhibition of human recombinant MAOA at 100 uM using kynuramine as substrate by fluorescence assay. Summed up:
as §1

Data set [3] concerns the target T1, Amine oxidase [flavin-containing] B. Kind of data set: Reversible Inhibition of human recombinant MAOB using kynuramine as substrate at 2 times IC50 up to 60 mins. The following applies: 1 h. Put shortly:
(§2)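 Recombinant human MAO-A or -B (0.015–0.03 mg/mL) was preheated at 37 °C for 60 min in total and preincubated with inhibitor at about 2× its IC50 for 0, 15, 30 or 60 min in pH 7.4 potassium phosphate. Mixtures were diluted 2-fold with kynuramine (45 µM MAO-A, 30 µM MAO-B) and incubated 15 min at 37 °C. Residual 4-hydroxyquinoline formation was read by fluorescence.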

Data set [4] deals with T2, Amine oxidase [flavin-containing] A. Kind of data set: Inhibition of human recombinant MAOA using kynuramine as substrate by fluorescence assay. Put shortly: as §1
The target is the same in data set [5]. Kind of data set: Inhibition of human recombinant MAOA using kynuramine as substrate at 5.22 uM after 60 mins by fluorescence assay. The following applies: 1 h. Put shortly:
as §2

Data set [6] concerns the target T1, Amine oxidase [flavin-containing] B. As to the kind of experiment: Time dependent inhibition of human recombinant MAOB using kynuramine as substrate at 0.32 uM by fluorescence assay. Summed up: as §2
Data set [7] has the same target. Kind of data set: Inhibition of human recombinant MAOB using kynuramine as substrate by fluorescence assay. Put shortly:
as §1

Data set [8] shares this target. Kind of data set: Competitive inhibition of human recombinant MAOB using kynuramine as substrate at 0.04 to 0.16 uM by Lineweaver burk plot analysis. Summed up: (§3)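 Insect-cell microsomal recombinant human MAO-A or -B, 0.015 mg/mL, in potassium phosphate buffer (100 mM, pH 7.4, isotonic with KCl). Initial rates were measured with four kynuramine concentrations (15–90 µM), without inhibitor and with three inhibitor levels (MAO-A 1.31–5.22 µM; MAO-B 0.04–0.16 µM). Lineweaver–Burk plots were fitted by linear regression.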

Data set [9] addresses T2, Amine oxidase [flavin-containing] A. Kind of data set: Time dependent inhibition of human recombinant MAOA using kynuramine as substrate at 5.22 uM by fluorescence assay. Summed up: as §2
Data set [10] has as its target T1, Amine oxidase [flavin-containing] B. Kind of data set: Inhibition of human recombinant MAOB using kynuramine as substrate at 0.32 uM after 60 mins by fluorescence assay. The following applies: 1 h. Summed up: as §2
For data set [11], the target named is T2, Amine oxidase [flavin-containing] A. Kind of data set: Competitive inhibition of human recombinant MAOA using kynuramine as substrate at 1.31 to 5.22 uM by Lineweaver burk plot analysis. Summed up: as §3
Data set [12] shares this target. Kind of data set: Reversible Inhibition of human recombinant MAOA using kynuramine as substrate at 2 times IC50 up to 60 mins. The settings on record: 1 h. Put shortly:
as §2

The species named for the next data set is Homo sapiens. Kind of data set: Selectivity ratio, ratio of IC50 for human recombinant MAOA to IC50 for human recombinant MAOB. Summed up:
as §1

In data set [13] the target is T2, Amine oxidase [flavin-containing] A. Kind of data set: Time dependent inhibition of human recombinant MAOA using kynuramine as substrate at 11.56 uM by fluorescence assay. Summed up: as §2
The target is the same in data set [14]. Kind of data set: Inhibition of human recombinant MAOA using kynuramine as substrate at 11.56 uM after 60 mins by fluorescence assay. The settings on record: 1 h. Summed up:
as §2

Data set [15] has as its target T1, Amine oxidase [flavin-containing] B. Kind of data set: Time dependent inhibition of human recombinant MAOB using kynuramine as substrate at 5.94 uM by fluorescence assay. Summed up:
as §2

Data set [16] shares this target. As to the kind of experiment: Inhibition of human recombinant MAOB using kynuramine as substrate at 5.94 uM after 60 mins by fluorescence assay. The following applies: 1 h. Put shortly:
as §2

Turning to `Cn1c(=O)c2c(nc(NCCCc3ccccc3)n2C)n(C)c1=O`, the IC50 result in data set [1] and in data set [2] was “Not Active” in each case.

On to `Cn1c(=O)c2c(nc(NCc3ccccc3)n2C)n(C)c1=O`, for which the IC50 entry in data set [1] and in data set [2] was “Not Active” throughout.

In the case of `Cn1c(=O)c2c(nc(SCc3ccc(Br)cc3)n2C)n(C)c1=O`, the “inhibition (INH)” value in data set [3] is on record as “Active”; in [5] it was “Not Active”; in data set [8], “Active”; in [10], “Not Active”; in [11], “Active”; in data set [12] it was “Active”. Besides, the IC50 was found to be 2.62 µM in data set [4] and 0.167 µM in data set [7]. The TDI entry in data set [6] and in data set [9] was “Not Active” each time. Moreover, the Ratio IC50 in the data set listed under Homo sapiens worked out at 15.7.

As for `Cn1c(=O)c2c(nc(SCCOc3ccccc3)n2C)n(C)c1=O`, the IC50 was 15.5 µM in data set [4] and 0.332 µM in [7]. In addition, the Ratio IC50 in the data set listed under Homo sapiens turned out to be 46.7.

As to `Cn1c(=O)c2c(nc(NCCc3ccccn3)n2C)n(C)c1=O`, the IC50 was 19.4 µM in data set [7] and “Not Active” in data set [2].

Consider `Cn1c(=O)c2c(nc(SCc3ccccc3)n2C)n(C)c1=O`, for which the values for the IC50 in data set [4] and in data set [7] were 8.22 µM and 1.86 µM, respectively. In addition, the Ratio IC50 in the data set listed under Homo sapiens was found to be 4.4.

For `Cn1c(=O)c2c(nc(Sc3ccccc3)n2C)n(C)c1=O`, the IC50 is 56.4 µM in data set [4] and 33.2 µM in data set [7]. Besides, in the data set filed under Homo sapiens, the Ratio IC50 amounted to 1.7.

For `Cn1c(=O)c2c(nc(Sc3ccc4ccccc4c3)n2C)n(C)c1=O`, the IC50 in data set [4] and in data set [7] was 3.6 µM throughout. Moreover, the Ratio IC50 in the data set filed under Homo sapiens was 1.

For `Cn1c(=O)c2c(nc(NCCc3cccc(Cl)c3)n2C)n(C)c1=O`, the TDI result in data set [13] is given as “Not Active”. The “inhibition (INH)” value in data set [14] is given as “Not Active”; in data set [12], “Active”. Besides, the IC50 in data set [4] turned out to be 5.78 µM; in data set [7], 24.4 µM. The Ratio IC50 in the data set filed under Homo sapiens amounted to 0.2.

With `Cn1c(=O)c2c(nc(NCCCCc3ccccc3)n2C)n(C)c1=O`, the IC50 in data set [4] was 30.9 µM; in data set [7], 9.6 µM. Further, in the data set filed under Homo sapiens, the Ratio IC50 is 3.2.

For `Cn1c(=O)c2c(nc(NCCc3ccccc3)n2C)n(C)c1=O`, the IC50 turned out to be 45.2 µM in [4] and 17.6 µM in data set [7]. Moreover, the Ratio IC50 in the data set listed under Homo sapiens turned out to be 2.6.

As to `Cn1c(=O)c2c(nc(Nc3ccccc3)n2C)n(C)c1=O`, the IC50 entry in data set [1] and in data set [2] was “Not Active” in each case.

Regarding `Cn1c(=O)c2c(nc(SC3CCCCC3)n2C)n(C)c1=O`, the IC50 came out at 24.4 µM in data set [4] and 13.1 µM in [7]. In addition, the Ratio IC50 in the data set listed under Homo sapiens turned out to be 1.9.

As for `Cn1c(=O)c2c(nc(SCc3ccc(F)cc3)n2C)n(C)c1=O`, the IC50 was 4.8 µM in data set [4] and 0.348 µM in data set [7]. In the data set listed under Homo sapiens, the Ratio IC50 was 13.8.

For `Cn1c(=O)c2c(nc(SC3CCCC3)n2C)n(C)c1=O`, the IC50 in [4] came to 9.4 µM; in [7], 20.9 µM. Also, the Ratio IC50 in the data set listed under Homo sapiens amounted to 0.4.

Consider `CN(CCc1ccccc1)c1nc2c(c(=O)n(C)c(=O)n2C)n1C`, for which the IC50 in [4] came to 107 µM; in [7] it was 16.8 µM. In the data set filed under Homo sapiens, the Ratio IC50 turned out to be 6.4.

On to `CC(C)CCSc1nc2c(c(=O)n(C)c(=O)n2C)n1C`, for which the IC50 was 15.2 µM in data set [4] and 2.62 µM in [7]. Besides, the Ratio IC50 in the data set filed under Homo sapiens came to 5.8.

Consider `Cn1c(=O)c2c(nc(SCc3ccc(Cl)cc3)n2C)n(C)c1=O`, for which the IC50 in [4] was found to be 2.77 µM; in data set [7] it was 0.192 µM. Also, the Ratio IC50 in the data set filed under Homo sapiens turned out to be 14.4.

With `Cn1c(=O)c2c(nc(NC3CCCC3)n2C)n(C)c1=O`, the IC50 entry in data set [1] and in data set [2] was “Not Active” throughout.

With `Cn1c(=O)c2c(nc(SCCc3ccccc3)n2C)n(C)c1=O`, the IC50 in data set [4] came out at 20.5 µM; in [7] it was 0.223 µM. Also, the Ratio IC50 in the data set filed under Homo sapiens turned out to be 91.9.

With `COc1ccc(CSc2nc3c(c(=O)n(C)c(=O)n3C)n2C)cc1`, the IC50 result in data set [1] and in data set [2] was “Not Active” throughout.

Consider `CN(CCCCc1ccccc1)c1nc2c(c(=O)n(C)c(=O)n2C)n1C`, for which the “inhibition (INH)” value in data set [3] is recorded as “Active”; in data set [16], “Not Active”. Further, the IC50 amounted to 37.7 µM in [4] and 2.97 µM in data set [7]. In addition, in data set [15], the TDI entry is on record as “Not Active”. In the data set listed under Homo sapiens, the Ratio IC50 was 12.7.

For the origin of these results see ChEMBL document CHEMBL1926675, “Thio- and aminocaffeine analogues as inhibitors of human monoamine oxidase” (Bioorg Med Chem, 2011).
